Experimental data taken from ChEMBL document CHEMBL5335784, “Discovery of a novel 1,3,4-oxadiazol-2-one-based NLRP3 inhibitor as a pharmacological agent to mitigate cardiac and metabolic complications in an experimental model of diet-induced metaflammation” (Eur J Med Chem, 2023).
Calls of active or inactive are those of the source. The rule behind the calls is not given here.

How the values were obtained:
Rattus norvegicus [1] = assay: Antiinflammatory activity against high fat diet fed-induced metaflammation Wistar rat model assessed as reduction in HFD-induced metabolic alterations by measuring reduction in triglyceride level in plasma at 20 mg/kg/day, ip administered for 4 weeks; assay type: functional, organism-based
Method in brief: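 Rats fed HFD or SD for 12 weeks, dosed 20 mg/kg/day i.p. in saline/2% DMSO/5% Cremophor-EL during the final 28 days. Serum obtained after sacrifice by centrifuging blood at 2000 x g, 10 min, 4 °C. Glucose read by glucometer; total, HDL and LDL cholesterol and triglycerides measured with commercial kits. n=6–7 per group.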

Rattus norvegicus [2] = assay: Inhibition of ischemia/reperfusion-induced inflammation in ischemia/reperfusion-induced myocardial injury and high fat diet fed obese Wistar rat model assessed as decrease in cardiac TNF-alpha level at 20 mg/kg/day, ip administered for 4 weeks followed by excised heart exposed to global ischemia for 30 mins and reperfusion for 120 mins by ELISA; assay type: functional, organism-based
Method in brief: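 Male Wistar rats on standard or 60% kcal fat diet for 12 weeks; last 28 days i.p. 20 mg/kg/day in saline with 2% DMSO and 5% Cremophor-EL, or vehicle. Hearts perfused by Langendorff with KH buffer at 12 ml/min, 37°C, then 40 min stabilization, 30 min global no-flow ischemia and 120 min reperfusion. Cytokines measured in LV tissue; n=6–7 per group.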

Which results are given for CCOC(=O)Cn1nc(Cc2ccccc2Cl)oc1=O?
Activity (Rattus norvegicus [1]): Active; inhibition (Rattus norvegicus [2]): Active
